Only some compounds are listed: those with a hit (about 3.1% of all), similar ones and a draw of the others.
hERG protect: compounds protecting human hERG from proarrhythmic drug block. Q12809. CHO-hERG, FluxOR thallium flux, dofetilide IC70 present. activation (rescue from dofetilide block), less the hit threshold, % at 10 µM. 0.51% of 310,000 active. AID 1511;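 active = activation above the mean of controls blocked by dofetilide plus 5 SD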;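 also: thallium influx through hERG after potassium depolarization seen as dye fluorescence rise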
KCNQ1 block: inhibitors of human KCNQ1 potassium channel. CHO-K1 KCNQ1, FluxOR thallium flux fluorescence; hits give high values. AID 2642. B-score at 10 µM. 1.3% of 310,000 active. P51787;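 active = compounds whose thallium flux B-score, printed positive for inhibition, exceeds three library SD while starting fluorescence stays within three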;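 also: channel opened by potassium depolarization with thallium stimulus after 20 min compound exposure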
Target sequence (P51787 whole entry, looked up): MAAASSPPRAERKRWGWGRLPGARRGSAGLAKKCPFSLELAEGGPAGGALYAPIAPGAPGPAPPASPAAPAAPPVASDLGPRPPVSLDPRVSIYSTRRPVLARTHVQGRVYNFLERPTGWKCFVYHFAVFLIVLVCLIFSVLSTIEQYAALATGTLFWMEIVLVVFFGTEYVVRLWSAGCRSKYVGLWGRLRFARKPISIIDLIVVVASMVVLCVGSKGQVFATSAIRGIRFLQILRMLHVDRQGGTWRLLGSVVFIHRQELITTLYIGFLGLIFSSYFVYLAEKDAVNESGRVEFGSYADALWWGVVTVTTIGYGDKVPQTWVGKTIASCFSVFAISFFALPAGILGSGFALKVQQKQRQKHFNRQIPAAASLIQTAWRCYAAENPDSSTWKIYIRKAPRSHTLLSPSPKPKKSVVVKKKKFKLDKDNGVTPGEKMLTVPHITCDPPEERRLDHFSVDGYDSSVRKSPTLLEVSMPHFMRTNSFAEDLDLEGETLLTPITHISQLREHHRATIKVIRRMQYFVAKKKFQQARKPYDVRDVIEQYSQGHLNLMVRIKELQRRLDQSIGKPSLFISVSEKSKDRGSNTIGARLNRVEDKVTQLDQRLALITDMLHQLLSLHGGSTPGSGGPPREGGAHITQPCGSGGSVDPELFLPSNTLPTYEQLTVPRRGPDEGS
KCNK3 inh: human KCNK3 channel inhibition, primary screen; O14649; CHO-KCNK3 thallium flux, FluxOR fluorescence; hits give low values; B-score at 10 µM; 0.84% of 340,000 active;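 active = B-score under library mean minus 4 SD, starting fluorescence ratio at most library mean plus 5 SD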;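 also: more negative B-score means stronger inhibition of thallium flux through KCNK3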
KCNK9 inh: inhibitors of human KCNK9 two-pore domain potassium channel; HEK293 KCNK9, FluxOR thallium flux fluorescence; hits give low values; 1.2% of 310,000 active; B-score at 10 µM; AID 488922; Q9NPC2;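 active = ratio B-score over 3 SD below the library mean, with starting fluorescence within 5 SD of its mean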;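 also: negative B-score means less thallium flux so channel inhibition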
KCNQ1 act: human KCNQ1 channel potentiation or activation. P51787. CHO-K1 KCNQ1, thallium flux FluxOR fluorescence; hits give high values. B-score at 10 µM. 0.35% of 310,000 active;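 active = fluorescence ratio B-score, a plate-corrected score, at least three library SD, with initial intensity B-score within 5 SD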
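Test system: CHO-K1 cells stably expressing KCNQ1 / Medium: assay buffer / Also added: depolarizing K+/Tl+ stimulus, K2SO4 and Tl2SO4 each 12.5 mM in 5x stock / Incubation: 90 min dye loading and 20 min compound exposure, both at room temperature / Signal: thallium influx via FluxOR fluorescence, kinetic imaging / Evaluation: B score of baseline-normalized fluorescence ratio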
Starred values were filed as active, the others as inactive; i = inactive; x = not tested or not shown.

SMILES	hERG protect	KCNQ1 block	KCNK3 inh	KCNK9 inh	KCNQ1 act
O=C(c1cnn2c(C(F)(F)F)cc(-c3cccs3)nc12)N1CCN(C(c2ccccc2)c2ccccc2)CC1	-12	6*	i	i	i
O=c1[nH]c(C2CCCCC2)nc2ccccc12	-3	i	i	i	i
CC1(C)C(=O)OC(C(=O)c2ccc(C(C)(C)C)cc2)C(C)(C)C1=O (stereo unspecified)	-13	i	i	i	i
Cc1ccc(C#CC[N+]2(CC#Cc3ccc(C)cc3)CCCCC2)cc1	-30	12*	i	i	i
NC(=O)C1CCN(C(=O)c2cc(-c3ccc(Cl)s3)nc3ccccc23)CC1	x	x	i	x	x
CCOc1ccccc1C(=O)N[C@H](C(=O)OCc1cc(=O)oc2cc(C)ccc12)C(C)C	-9	i	i	-6.7*	i
Cc1ccc(S(=O)(=O)N2CCOCC2)cc1NC(=O)COC(=O)c1cccnc1Cl	35*	i	i	i	i
COc1cccc(C(=O)Nc2nc(-c3ccccc3)c(-c3ccccc3)o2)c1	-7	i	i	i	9*
CC1=C/C(=C(\c2cc(C)c(O)c(Br)c2)c2ccccc2S(=O)(=O)O)C=C(Br)C1=O	-3	i	i	i	i
C=CCN1C=CC(=C/C=C(/C#N)C(=O)OCC)C=C1	-23	11*	i	i	i
CCOc1ccccc1C(=O)NCC(=O)OCC(=O)N1CCCC1	x	x	i	x	x
COc1ccc(CCNC(=O)C(C)SCC(=O)Nc2ccc(F)cc2)cc1 (stereo unspecified)	x	x	i	x	x
Cc1cccc(-n2c(C)cc(C=C3C(=O)c4ccccc4C3=O)c2C)c1	-4	6*	i	i	i
Cc1[nH]n(-c2ccccc2)c(=O)c1N=Nc1ccccc1O	-3	i	i	i	i
COc1cc(OC)cc(C(=O)NC(=S)N2CCCCCC2)c1	10*	i	i	i	i
Nc1cc(=O)[nH]c(SCC(=O)Nc2ccc(S(=O)(=O)N3CCCC3)cc2)n1	x	x	i	x	x
CCC(C)(C)c1ccc(OCCCC[n+]2ccc(C)cc2)c(C(C)(C)CC)c1	-25	7*	x	-7.7*	i
CCOC(=O)c1c(NC(=O)c2nn(CC)cc2Br)c(C#N)cn1-c1ccccc1	-5	i	-11*	i	i
Cc1c(C#N)c2ccccc2n1C	-8	i	i	i	i
CC(C)n1nc(C(=O)Nc2nc3ccc(S(C)(=O)=O)cc3s2)c2ccccc2c1=O	-10	i	i	i	i
CN(C)CCCNc1nc(-c2ccccc2)nc2ccccc12	-10	i	i	i	i
C[C@H](NC(=O)c1nc[nH]c1C(=O)N1CCc2ccccc2C1)C(=O)OCc1ccccc1	-20	6*	i	i	i
CSc1ncccc1C(=O)OCC(=O)NC(C)(C)C	-4	i	i	i	i
COc1ccc(Cl)cc1C(=O)NCCN1CCOCC1	1	i	i	i	i
O=C(CCn1c(=O)oc2ccccc21)N1CCN(c2ccccc2F)CC1	5.3*	i	i	i	i
SMILES	hERG protect	KCNQ1 block	KCNK3 inh	KCNK9 inh	KCNQ1 act
O=C(c1ccco1)N1CCN(C(=O)c2ccc(COc3ccc4c(c3)CCC4)o2)CC1	-1	i	i	-8*	i
Cc1ccc(-c2nc(CSCC(=O)N3CCN(c4ccccn4)CC3)c(C)o2)cc1	-18	i	-8.9*	i	i
Cc1cccc(C(=O)NC(=S)N2CCc3ccccc3C2)c1	21*	i	i	i	13*
CCC(C)(C)NC(=O)C(c1cccc(OC)c1)N(C(=O)c1ccn[nH]1)c1cccc(OC)c1 (stereo unspecified)	-14	8*	i	i	i
COc1ccc(/C=N/NC(=O)c2cc(C(C)(C)C)[nH]n2)cc1COc1ccc(F)cc1F	-12	6*	i	i	i
COc1ccc(N(CC(=O)N2CCN(Cc3ccccc3)CC2)S(C)(=O)=O)cc1OC	9.3*	i	i	i	i
Cc1cc(C)nc(NS(=O)(=O)c2ccc(NC(=O)c3cc(-c4ccccc4)nc4ccccc34)cc2)n1	-9	i	i	i	i
CCC1c2ccc(C)n2CCN1C(=O)Nc1ccccc1C(=O)OC (stereo unspecified)	-8	i	i	-7*	i
CCN(C(=O)COn1nnc2ccc(S(=O)(=O)N(C)C)cc21)C1CCS(=O)(=O)C1 (stereo unspecified)	x	x	i	x	x
CSc1ccc(C=NNc2ccc(S(=O)(=O)Nc3ccccc3C(=O)O)cc2[N+](=O)[O-])cc1	x	x	i	x	x
NC(=O)N/N=C/c1ccc2cccc(OCc3ccccc3)c2n1	-8	i	i	i	i
CC1CC(Nc2ccccc2)c2ccccc2N1C(=O)c1ccncc1 (stereo unspecified)	-9	i	i	i	i
COc1ccc(C(=O)CC(Nc2ccc([N+](=O)[O-])cc2)c2ccc(OC)cc2)cc1 (stereo unspecified)	-12	9*	i	i	i
Oc1ccc(/C=N/N(c2ccccc2)c2ccccc2)cc1O	-15	6*	i	i	i
C/C(=N\OCC(=O)Nc1ccccc1C(C)(C)C)c1ccc2c(c1)OCCO2	-5	i	i	i	i
CC1(C)Cc2ccccc2-c2nc(NN)[nH]c(=O)c21	-9	i	i	i	i
CCOC(=O)c1sc(NC(=O)c2ccccc2C(=O)O)c(C(=O)OCC)c1C	-2	i	i	i	8*
Cc1ccc(C)c(NC(=S)NNC(=O)c2csc3c2CCC(C)C3)c1 (stereo unspecified)	6.8*	i	i	i	19*
C=CCNC(=O)C(C#N)c1nc2ccccc2nc1N1CCCCCC1 (stereo unspecified)	-12	6*	i	i	i
CCOCCN1CCN(c2c(CC)c(C)nc3cc(-c4cc(OC)cc(OC)c4)nn23)CC1	-9	i	i	-7.2*	i
N#Cc1c(NC(=O)/C=C/C(=O)O)sc2c1CCN(Cc1ccccc1)C2	-12	6*	i	i	i
O=C(NC(=S)Nc1nc(-c2ccc(Br)cc2)cs1)c1ccco1	6.3*	i	i	i	i
CCc1ccc(C(=O)CN2CCSC2=N)cc1	-2	i	i	i	i
CCOc1ccc(CNCCN2CCCC2)cc1	-9	7*	i	i	i
CCc1ccc(NC(=O)C(C)OC(=O)Cc2cc(OC)c(OC)c(OC)c2)cc1 (stereo unspecified)	x	x	-11*	x	x
CC(CNC(=O)c1ccc(OC2CCN(Cc3ccccn3)CC2)cc1)Oc1cccnc1 (stereo unspecified)	-11	i	i	i	i
Cc1noc(C)c1S(=O)(=O)Nc1ccc2c(c1)C(=O)N([C@H](C)CO)C[C@H](C)[C@@H](CN(C)C(=O)NC1CCCCC1)O2	x	x	i	x	x

Assay outcomes as filed in PubChem.
